Assay results: ChEMBL document CHEMBL4402598, “Design and Synthesis of Bitopic 2-Phenylcyclopropylmethylamine (PCPMA) Derivatives as Selective Dopamine D3 Receptor Ligands” (J Med Chem, 2020); call rule not given here

Experiments:
[1] = Half life in ICR mouse at 10 mg/kg, po by LC-MS/MS analysis; type: ADME, organism-based; settings: in vivo
How it was run: (§1)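 Male ICR mice (6-8 weeks, ~25 g) dosed with compound dissolved in saline, 5 mg/kg iv or 10 mg/kg po, nine animals per group. Samples stored at -80 °C; drug quantified by LC-MS/MS.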

[2] = Drug level in ICR mouse plasma at 5 mg/kg, iv measured after 0.5 hrs by LC-MS/MS analysis; type: ADME, organism-based
How it was run: (§2)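 Male ICR mice (6-8 weeks, ~25 g) received compound in saline, 5 mg/kg iv or 10 mg/kg po. Brains collected at 0.5 and 2.0 h, saline-washed, weighed, homogenized in cold 50% methanol (1 g:3 mL). Plasma prepared from orbital blood. Samples held at -80 °C; LC-MS/MS quantitation. Brain/plasma ratio calculated from the two concentrations.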

D(2) dopamine receptor = D(2) dopamine receptor (Homo sapiens, UniProt P14416); assay: Displacement of [3H]-N-methylspiperone from recombinant human D2 receptor stably expressed in fibroblast cell membranes measured after 90 mins by microbeta scintillation counting method
Sequence of D(2) dopamine receptor (P14416 whole entry): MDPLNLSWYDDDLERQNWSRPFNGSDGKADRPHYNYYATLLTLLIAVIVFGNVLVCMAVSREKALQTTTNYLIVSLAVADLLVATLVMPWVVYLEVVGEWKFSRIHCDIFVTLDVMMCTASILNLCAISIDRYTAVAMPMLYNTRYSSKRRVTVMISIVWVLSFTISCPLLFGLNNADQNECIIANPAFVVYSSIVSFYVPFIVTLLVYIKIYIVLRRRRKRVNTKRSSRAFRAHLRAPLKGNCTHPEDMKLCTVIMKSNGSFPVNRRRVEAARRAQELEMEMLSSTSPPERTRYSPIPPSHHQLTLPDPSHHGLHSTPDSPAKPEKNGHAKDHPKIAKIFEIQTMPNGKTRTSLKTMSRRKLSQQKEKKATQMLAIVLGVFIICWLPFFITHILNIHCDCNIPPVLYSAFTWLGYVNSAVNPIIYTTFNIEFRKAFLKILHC

[3] = Oral bioavailability in ICR mouse at 10 mg/kg by LC-MS/MS analysis; type: ADME, organism-based; settings: in vivo; how it was run: as §1
[4] = Drug level in ICR mouse brain at 5 mg/kg, iv measured after 0.5 hrs by LC-MS/MS analysis; type: ADME, organism-based; how it was run: as §2
[5] = MRT in ICR mouse at 10 mg/kg, po by LC-MS/MS analysis; type: ADME, organism-based; settings: in vivo; how it was run: as §1
[6] = Drug level in ICR mouse plasma at 10 mg/kg, po measured after 0.5 hrs by LC-MS/MS analysis; type: ADME, organism-based; how it was run: as §2
D(1B) dopamine receptor = D(1B) dopamine receptor (Homo sapiens, UniProt P21918); assay: Displacement of [3H]-SCH23390 from recombinant human D5 receptor transiently expressed in HEKT cell membranes measured after 90 mins by microbeta scintillation counting method
Sequence of D(1B) dopamine receptor (P21918 whole entry): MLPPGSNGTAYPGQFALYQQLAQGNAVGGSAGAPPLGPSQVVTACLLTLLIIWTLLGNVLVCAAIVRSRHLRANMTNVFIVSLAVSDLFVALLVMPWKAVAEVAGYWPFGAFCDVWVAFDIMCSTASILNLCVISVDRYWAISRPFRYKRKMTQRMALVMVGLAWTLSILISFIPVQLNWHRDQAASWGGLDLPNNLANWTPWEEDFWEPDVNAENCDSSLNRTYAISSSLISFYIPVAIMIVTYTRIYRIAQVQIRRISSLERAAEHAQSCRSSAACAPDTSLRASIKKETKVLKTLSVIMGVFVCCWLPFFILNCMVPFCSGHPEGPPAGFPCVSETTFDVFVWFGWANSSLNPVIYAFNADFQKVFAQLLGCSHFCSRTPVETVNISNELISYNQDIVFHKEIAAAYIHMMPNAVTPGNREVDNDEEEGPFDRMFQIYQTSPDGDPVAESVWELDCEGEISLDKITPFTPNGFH

[7] = Drug level in ICR mouse brain at 5 mg/kg, iv measured after 2 hrs by LC-MS/MS analysis; type: ADME, organism-based; how it was run: as §2
[8] = MRT in ICR mouse at 5 mg/kg, iv by LC-MS/MS analysis; type: ADME, organism-based; settings: in vivo; how it was run: as §1
[9] = Ratio of drug level in ICR mouse brain to plasma at 5 mg/kg, iv measured after 0.5 hrs by LC-MS/MS analysis; type: ADME, organism-based; settings: read-out: BPR; how it was run: as §2
[10] = biological target: T1, 5-hydroxytryptamine receptor 2C (Homo sapiens, UniProt P28335); assay: Displacement of [3H]-Mesulergine from recombinant human 5HT2C receptor expressed in HEKT cell membranes measured after 90 mins by microbeta scintillation counting method
T1 sequence (P28335 whole entry): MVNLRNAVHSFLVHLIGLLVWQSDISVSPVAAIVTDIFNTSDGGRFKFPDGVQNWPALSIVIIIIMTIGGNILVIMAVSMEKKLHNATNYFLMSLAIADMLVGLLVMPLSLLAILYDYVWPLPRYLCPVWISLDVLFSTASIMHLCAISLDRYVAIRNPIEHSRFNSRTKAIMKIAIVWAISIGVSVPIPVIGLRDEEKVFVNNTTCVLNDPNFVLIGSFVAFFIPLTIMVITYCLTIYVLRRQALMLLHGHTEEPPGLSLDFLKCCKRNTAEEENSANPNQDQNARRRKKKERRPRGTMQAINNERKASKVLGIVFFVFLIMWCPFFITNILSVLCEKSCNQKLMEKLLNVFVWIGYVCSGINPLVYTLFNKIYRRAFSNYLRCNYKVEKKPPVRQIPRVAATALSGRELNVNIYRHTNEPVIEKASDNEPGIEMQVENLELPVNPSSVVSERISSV

D(1A) dopamine receptor = D(1A) dopamine receptor (Homo sapiens, UniProt P21728); assay: Displacement of [3H]-SCH23390 from recombinant human D1 receptor transiently expressed in HEKT cell membranes measured after 90 mins by microbeta scintillation counting method
Sequence of D(1A) dopamine receptor (P21728 whole entry): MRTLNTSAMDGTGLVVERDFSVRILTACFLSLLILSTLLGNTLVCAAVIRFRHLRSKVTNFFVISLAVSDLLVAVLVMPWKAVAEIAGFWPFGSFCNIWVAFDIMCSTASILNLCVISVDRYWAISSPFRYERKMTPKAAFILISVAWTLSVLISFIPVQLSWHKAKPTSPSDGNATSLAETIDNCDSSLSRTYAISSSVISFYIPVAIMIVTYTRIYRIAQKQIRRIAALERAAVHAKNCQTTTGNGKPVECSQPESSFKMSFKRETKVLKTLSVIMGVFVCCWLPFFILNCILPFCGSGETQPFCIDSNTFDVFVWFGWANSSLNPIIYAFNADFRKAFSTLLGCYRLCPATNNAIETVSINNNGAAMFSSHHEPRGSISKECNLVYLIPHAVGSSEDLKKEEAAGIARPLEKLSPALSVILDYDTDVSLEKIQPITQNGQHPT

[11] = Ratio of drug level in ICR mouse brain to plasma at 10 mg/kg, po measured after 2 hrs by LC-MS/MS analysis; type: ADME, organism-based; settings: read-out: BPR; how it was run: as §2
[12] = Ratio of drug level in ICR mouse brain to plasma at 5 mg/kg, iv measured after 2 hrs by LC-MS/MS analysis; type: ADME, organism-based; settings: read-out: BPR; how it was run: as §2
[13] = Cmax in ICR mouse at 10 mg/kg, po by LC-MS/MS analysis; type: ADME, organism-based; set-up: dose 10 mg/kg, route oral; settings: in vivo; how it was run: as §1
[14] = biological target: T1, 5-hydroxytryptamine receptor 2C; assay: Antagonist activity at human 5HT2C receptor stably expressed in HEK293 cells co-expressing Gq assessed as inhibition of 5-HT-induced calcium mobilization preincubated for 15 mins followed by 5-HT addition and measured at 1 sec interval for 60 secs by Fluo-4 calcium dye based FLIPR assay; type: functional, cell-based
How it was run: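 5-HT2C stably transfected HEK293 cells, loaded with Fluo-4 Direct (HBSS, 20 mM HEPES pH 7.4, 2.5 mM probenecid; 50 min 37 °C, 10 min room temperature). Test compound added, then 5-HT (final 1 nM) 15 min later.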

[15] = Ratio of drug level in ICR mouse brain to plasma at 10 mg/kg, po measured after 0.5 hrs by LC-MS/MS analysis; type: ADME, organism-based; settings: read-out: BPR; how it was run: as §2
[16] = Drug level in ICR mouse brain at 10 mg/kg, po measured after 2 hrs by LC-MS/MS analysis; type: ADME, organism-based; how it was run: as §2
[17] = Tmax in ICR mouse at 10 mg/kg, po by LC-MS/MS analysis; type: ADME, organism-based; settings: in vivo; how it was run: as §1
[18] = biological target: 5-hydroxytryptamine receptor 2B (Homo sapiens, UniProt P41595); assay: Agonist activity at 5HT2B receptor (unknown origin) expressed in HEK293 cells co-expressing Gq assessed as induction of calcium mobilization measured at 1 sec interval for 60 secs by Fluo-4 calcium dye based FLIPR assay; type: cell-based; settings: hek293, 1 min
Sequence of 5-hydroxytryptamine receptor 2B (P41595 whole entry): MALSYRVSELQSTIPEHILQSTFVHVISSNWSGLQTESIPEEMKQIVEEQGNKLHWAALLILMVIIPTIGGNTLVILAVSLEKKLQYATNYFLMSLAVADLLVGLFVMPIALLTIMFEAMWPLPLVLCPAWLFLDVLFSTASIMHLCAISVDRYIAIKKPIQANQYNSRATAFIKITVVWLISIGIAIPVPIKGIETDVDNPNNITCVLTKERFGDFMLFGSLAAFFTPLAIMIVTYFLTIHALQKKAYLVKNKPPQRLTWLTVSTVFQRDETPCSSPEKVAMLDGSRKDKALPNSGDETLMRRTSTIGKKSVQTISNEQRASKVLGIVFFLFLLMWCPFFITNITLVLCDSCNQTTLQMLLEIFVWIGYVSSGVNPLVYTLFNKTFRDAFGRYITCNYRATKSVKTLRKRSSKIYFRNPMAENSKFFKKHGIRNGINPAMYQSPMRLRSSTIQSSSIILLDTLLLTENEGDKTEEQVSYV

[19] = Drug level in ICR mouse brain at 10 mg/kg, po measured after 0.5 hrs by LC-MS/MS analysis; type: ADME, organism-based; how it was run: as §2
[20] = biological target: 5-hydroxytryptamine receptor 2A (Homo sapiens, UniProt P28223); assay: Agonist activity at 5HT2A receptor (unknown origin) expressed in HEK293 cells co-expressing Gq assessed as induction of calcium mobilization measured at 1 sec interval for 60 secs by Fluo-4 calcium dye based FLIPR assay; type: cell-based; settings: hek293, 1 min
Sequence of 5-hydroxytryptamine receptor 2A (P28223 whole entry): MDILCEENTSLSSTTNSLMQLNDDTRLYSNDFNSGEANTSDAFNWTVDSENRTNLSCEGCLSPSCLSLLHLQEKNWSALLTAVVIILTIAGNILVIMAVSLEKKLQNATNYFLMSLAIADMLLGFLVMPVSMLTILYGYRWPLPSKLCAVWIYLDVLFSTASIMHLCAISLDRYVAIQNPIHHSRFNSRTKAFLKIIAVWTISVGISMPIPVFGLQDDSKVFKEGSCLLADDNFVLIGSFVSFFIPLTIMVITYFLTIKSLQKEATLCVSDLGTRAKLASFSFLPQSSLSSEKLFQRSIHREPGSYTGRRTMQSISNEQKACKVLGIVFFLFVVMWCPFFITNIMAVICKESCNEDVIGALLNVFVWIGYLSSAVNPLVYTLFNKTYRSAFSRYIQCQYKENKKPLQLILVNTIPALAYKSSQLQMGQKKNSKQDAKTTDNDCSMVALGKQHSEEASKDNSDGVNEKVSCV

[21] = Drug level in ICR mouse plasma at 10 mg/kg, po measured after 2 hrs by LC-MS/MS analysis; type: ADME, organism-based; how it was run: as §2
[22] = AUC (0 to t) in ICR mouse at 5 mg/kg, iv by LC-MS/MS analysis; type: ADME, organism-based; settings: in vivo; how it was run: as §1
[23] = AUC (0 to t) in ICR mouse at 10 mg/kg, po by LC-MS/MS analysis; type: ADME, organism-based; settings: in vivo; how it was run: as §1
[24] = Half life in ICR mouse at 5 mg/kg, iv by LC-MS/MS analysis; type: ADME, organism-based; settings: in vivo; how it was run: as §1
D(4) dopamine receptor = biological target: T2, D(4) dopamine receptor (Homo sapiens, UniProt P21917); assay: Displacement of [3H]-N-methylspiperone from recombinant human D4 receptor stably expressed in HEK cell membranes measured after 90 mins by microbeta scintillation counting method
T2 sequence (P21917 whole entry): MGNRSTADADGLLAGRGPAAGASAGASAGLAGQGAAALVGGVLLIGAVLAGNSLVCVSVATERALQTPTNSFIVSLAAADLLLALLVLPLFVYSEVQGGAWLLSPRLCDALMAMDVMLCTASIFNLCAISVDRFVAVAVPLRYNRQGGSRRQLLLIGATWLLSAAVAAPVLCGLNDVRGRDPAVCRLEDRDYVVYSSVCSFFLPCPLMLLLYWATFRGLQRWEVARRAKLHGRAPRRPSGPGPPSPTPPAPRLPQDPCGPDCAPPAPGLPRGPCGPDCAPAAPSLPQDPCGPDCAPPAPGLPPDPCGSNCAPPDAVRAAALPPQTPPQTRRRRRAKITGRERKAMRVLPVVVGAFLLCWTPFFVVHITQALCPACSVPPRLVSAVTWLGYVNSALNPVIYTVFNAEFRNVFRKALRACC

[25] = Drug level in ICR mouse plasma at 5 mg/kg, iv measured after 2 hrs by LC-MS/MS analysis; type: ADME, organism-based; how it was run: as §2
[26] = Clearance in ICR mouse at 5 mg/kg, iv by LC-MS/MS analysis; type: ADME, organism-based; settings: in vivo; how it was run: as §1
[27] = Volume of distribution at steady state in ICR mouse at 5 mg/kg, iv by LC-MS/MS analysis; type: ADME, organism-based; settings: in vivo, read-out: Vdss; how it was run: as §1
D(3) dopamine receptor = D(3) dopamine receptor (Homo sapiens, UniProt P35462); assay: Displacement of [3H]-N-methylspiperone from recombinant human D3 receptor (unknown origin) measured after 90 mins by microbeta scintillation counting method
Sequence of D(3) dopamine receptor (P35462 whole entry): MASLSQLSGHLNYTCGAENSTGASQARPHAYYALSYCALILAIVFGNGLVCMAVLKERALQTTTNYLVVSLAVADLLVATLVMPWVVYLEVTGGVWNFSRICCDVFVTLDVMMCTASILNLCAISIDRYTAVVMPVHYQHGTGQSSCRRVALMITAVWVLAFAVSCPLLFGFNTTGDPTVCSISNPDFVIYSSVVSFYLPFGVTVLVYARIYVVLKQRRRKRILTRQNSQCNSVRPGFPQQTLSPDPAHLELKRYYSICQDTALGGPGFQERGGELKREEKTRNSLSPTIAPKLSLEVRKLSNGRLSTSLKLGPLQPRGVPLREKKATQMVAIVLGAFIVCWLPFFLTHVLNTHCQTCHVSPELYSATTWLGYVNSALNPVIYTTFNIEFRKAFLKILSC

CCCN(CCCCNC(=O)c1cc2ccccc2[nH]1)C[C@@H]1C[C@H]1c1cccc(Cl)c1Cl.Cl
half-life [1]: 247 min | concentration at 0.5 h [2]: 215 ng/mL | Ki (D(2) dopamine receptor): 537 nM | bioavailability [3]: 34.1% | concentration at 0.5 h [4]: 833 ng/mL | MRT [5]: 6 h | concentration at 0.5 h [6]: 35.5 ng/mL | Ki (D(1B) dopamine receptor): > 5 µM | concentration at 2 h [7]: 543 ng/mL | MRT [8]: 3.4 h | Kp at 0.5 h [9]: 3.88 | Ki [10]: 513 nM | Ki (D(1A) dopamine receptor): 1380 nM | Kp at 2 h [11]: 2.36 | Kp at 2 h [12]: 5.72 | Cmax [13]: 63.9 ng/mL | IC50 [14]: > 30 µM | Kp at 0.5 h [15]: 1.45 | concentration at 2 h [16]: 160 ng/mL | Tmax [17]: 1 h | Activity [18]: Not Active | concentration at 0.5 h [19]: 51.3 ng/mL | Activity [20]: Active | concentration at 2 h [21]: 67.7 ng/mL | AUC(0-t) [22]: 629 ng·h/mL | AUC(0-t) [23]: 428 ng·h/mL | half-life [24]: 187 min | Ki (D(4) dopamine receptor): 1050 nM | concentration at 2 h [25]: 94.8 ng/mL | clearance [26]: 117 mL/min/kg | Vd [27]: 23.8 L/kg

CCN(CCCCNC(=O)c1ccc2ccccc2c1)CC1CC1c1cc(F)ccc1OC (centres undefined)
Ki (D(2) dopamine receptor): 407 nM | Ki (D(3) dopamine receptor): 15 nM | Ki (D(1B) dopamine receptor): 1.72 µM | Ki [10]: 57.5 nM | Ki (D(1A) dopamine receptor): 986 nM | Ki (D(4) dopamine receptor): 385 nM

COc1ccc(Cl)cc1C1CC1CN(CCCSc1nnc(-c2ccccc2)n1C)CC1CC1 (centres undefined)
Ki (D(2) dopamine receptor): 216 nM | Ki (D(3) dopamine receptor): 23.7 nM | Ki (D(1B) dopamine receptor): > 5 µM | Ki [10]: 274 nM | Ki (D(1A) dopamine receptor): 636 nM | Ki (D(4) dopamine receptor): 163 nM

CCCN(CCCCNC(=O)c1ccc2ccccc2c1)CC1CC1c1cccc(Cl)c1 (centres undefined)
Ki (D(2) dopamine receptor): 4010 nM | Ki (D(3) dopamine receptor): 15.5 nM | Ki (D(1B) dopamine receptor): 8.67 µM | Ki [10]: 136 nM | Ki (D(1A) dopamine receptor): 940 nM | Ki (D(4) dopamine receptor): 1320 nM
